# In ChEMBL document CHEMBL2021780, “Antineoplastic agents. 548. Synthesis of iodo- and diiodocombstatin phosphate prodrugs” (J Nat Prod, 2012):
# Legend:
# [1] = tested on: DU-145; experiment: Growth inhibition of human DU145 cells after 48 hrs by sulforhodamine B assay; assay type: functional; settings: DU-145, 48 h
# Method in brief: (§1)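 NCI sulforhodamine B assay. Cells were seeded in 5% FBS/RPMI-1640 and incubated 24 h. Serial compound dilutions were then added for 48 h. Cells were fixed with trichloroacetic acid, stained with SRB and read by microplate reader. GI50 is the concentration giving 50% reduction in net protein increase, calculated from optical density data.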
# [2] = Solubility of the compound in water; assay type: physicochemical
# Method in brief: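 Solubility expressed as amount dissolving in 1 mL H₂O at 25 °C.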
# [3] = tested on: P388; experiment: Growth inhibition of mouse P388 cells after 48 hrs by Z1 Beckman/Coulter particle counter analysis; assay type: functional; settings: P388, 48 h, read-out: ED50 (the source's name)
# Method in brief: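 Mouse P388 leukemia cells were incubated 24 h in 10% horse serum/Fisher medium, then exposed 48 h to serial compound dilutions. ED50 was calculated from cell counts on a Coulter Z1 particle counter.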
# [4] = tested on: HUVEC; experiment: Antiangiogenic activity in HUVEC assessed as cell growth at 0.00001 ug/ml after 24 hrs by sulforhodamine B assay relative to control; assay type: functional; settings: Homo sapiens, read-out: Activity
# [5] = tested on: HUVEC; experiment: Antiangiogenic activity in HUVEC assessed as cell growth inhibition after 48 hrs by sulforhodamine B assay; assay type: functional, cell-based; settings: Homo sapiens
# Method in brief: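 HUVECs were grown in EGM-2 medium and tested with the standard SRB growth assay following NCI Developmental Therapeutics Program Matrigel antiangiogenesis protocols. IC50 (concentration causing 50% inhibition) was calculated from plotted data.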
# [6] = tested on: HUVEC; experiment: Antiangiogenic activity in HUVEC assessed as cell growth at 0.001 ug/ml after 24 hrs by sulforhodamine B assay relative to control; assay type: functional, Homo sapiens
# [7] = tested on: NCI-H460; experiment: Growth inhibition of human NCI-H460 cells after 48 hrs by sulforhodamine B assay; assay type: functional; settings: NCI-H460, 48 h; method in brief: as §1
# [8] = tested on: HUVEC; experiment: Antiangiogenic activity in HUVEC assessed as reduction of cord length at 0.001 ug/ml after 24 hrs by matrigel assay relative to control; assay type: functional, Homo sapiens; design: scale not given: the % may be the effect or the level left
# Method in brief: (§2)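 Commercial HUVECs grown in EGM-2 were seeded at 2 × 10⁵ cells/mL onto Matrigel, which had been polymerized 15 min at rt and then 30 min at 37 °C, per NCI DTP protocol. Compound was added and cells were incubated 24 h, then imaged by inverted microscopy. Cord length and junction number were scored against untreated control on a scale from − (none) to +++ (same as control), with ++ = 50% of control.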
# [9] = tested on: KM-20L2; experiment: Growth inhibition of human KM20L2 cells after 48 hrs by sulforhodamine B assay; assay type: functional; settings: KM-20L2, 48 h; method in brief: as §1
# [10] = tested on: HUVEC; experiment: Antiangiogenic activity in HUVEC assessed as reduction of number of junctions at 0.001 ug/ml after 24 hrs by matrigel assay relative to control; assay type: functional, Homo sapiens; design: scale not given: the % may be the effect or the level left; method in brief: as §2
# [11] = tested on: BXPC-3; experiment: Growth inhibition of human BxPC3 cells after 48 hrs by sulforhodamine B assay; assay type: functional; settings: BXPC-3, 48 h; method in brief: as §1
# [12] = tested on: HUVEC; experiment: Antiangiogenic activity in HUVEC assessed as cell growth at 0.01 ug/ml after 24 hrs by sulforhodamine B assay relative to control; assay type: functional, Homo sapiens
# [13] = Growth inhibition of human KAT4 cells after 48 hrs by sulforhodamine B assay; assay type: functional; settings: KAT-4, 48 h
# [14] = tested on: SW-1736; experiment: Growth inhibition of human SW1736 cells after 48 hrs by sulforhodamine B assay; assay type: functional; settings: SW-1736, 48 h
# [15] = tested on: HUVEC; experiment: Antiangiogenic activity in HUVEC assessed as cell growth at 0.0001 ug/ml after 24 hrs by sulforhodamine B assay relative to control; assay type: functional, Homo sapiens
# [16] = tested on: SF-268; experiment: Growth inhibition of human SF268 cells after 48 hrs by sulforhodamine B assay; assay type: functional; settings: SF-268, 48 h; method in brief: as §1
# [17] = tested on: MCF7; experiment: Growth inhibition of human MCF7 cells after 48 hrs by sulforhodamine B assay; assay type: functional; settings: MCF7, 48 h; method in brief: as §1
# [18] = tested on: Neisseria gonorrhoeae; experiment: Antibacterial activity against Neisseria gonorrhoeae ATCC 49226 by broth microdilution method; assay type: functional
# Method in brief: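 Broth microdilution followed NCCLS standard methods. Compounds were reconstituted in sterile DMSO and diluted in the appropriate medium immediately before testing. MIC was taken as the lowest concentration giving no visible growth (optically clear). Assays were repeated on separate days.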
# [19] = Inhibition of purified tubulin assembly after 20 mins
# Method in brief: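 Purified tubulin at 10 μM in 0.8 M monosodium glutamate (pH 6.6), 0.4 mM GTP and 4% (v/v) DMSO, with varying compound concentrations. Extent of assembly was measured after 20 min at 30 °C.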
# [20] = tested on: HUVEC; experiment: Antiangiogenic activity in HUVEC assessed as cell growth at 0.1 ug/ml after 24 hrs by sulforhodamine B assay relative to control; assay type: functional, Homo sapiens; settings: Homo sapiens, HUVEC, 24 h; read-out: Activity
SMILES,GI50 [1] [ng/mL],solubility ([2]; buffer),EC50 [3] [ng/mL],GI50 [7] [µg/mL],GI50 [9] [µg/mL],GI50 [11] [µg/mL],GI50 [16] [µg/mL],GI50 [17] [µg/mL],MIC [18] [µg/mL],further results
COc1ccc(/C=C\c2cc(I)c(OC)c(OC)c2)cc1OP(=O)([O-])[O-].[K+].[K+],3.8,14 mg/mL,2.1,0.0043,0.41,0.381,0.0057,0.0064,–,"growth at 10 pg/mL [4]: 95%; IC50 [5]: 0.25 ng/mL; growth at 0.001 µg/mL ([6]; Homo sapiens, HUVEC, 24 h, read-out: Activity): 10%; Activity [8]: 50%; Activity [10]: 75%; Activity [12]: 1%; GI50 [13]: 0.37 µg/mL; GI50 [14]: > 10 µg/mL; Activity [15]: 77%"
COc1ccc(/C=C\c2cc(I)c(OC)c(I)c2)cc1OP(=O)(O)O.OCN(CO)CO.OCN(CO)CO,21,–,26,0.025,0.94,0.33,0.04,0.047,< 0.5,–
COC(=O)[C@@H](N)Cc1c[nH]c2ccccc12.COC(=O)[C@@H](N)Cc1c[nH]c2ccccc12.COc1ccc(/C=C\c2cc(I)c(OC)c(OC)c2)cc1OP(=O)(O)O,3,–,2.2,0.0034,0.59,0.26,0.0097,0.035,4,–
C1CCNCC1.C1CCNCC1.COc1ccc(/C=C\c2cc(I)c(OC)c(OC)c2)cc1OP(=O)(O)O,2.9,–,2.6,0.0036,0.51,0.32,0.0044,0.0065,–,"solubility ([2]; water, read-out: solubility): ≥ 4 mg/mL"
COC(=O)[C@@H](N)Cc1c[nH]c2ccccc12.COC(=O)[C@@H](N)Cc1c[nH]c2ccccc12.COc1ccc(/C=C\c2cc(I)c(OC)c(I)c2)cc1OP(=O)(O)O,26,–,17,0.033,> 1,0.37,0.086,0.22,< 0.5,–
COc1ccc(/C=C\c2cc(I)c(OC)c(I)c2)cc1OP(=O)([O-])[O-].[Li+].[Li+],32,>= 4 mg/ml,21,0.05,–,0.37,0.05,–,< 0.5,–
COc1ccc(/C=C\c2cc(O)c(OC)c(OC)c2)cc1O,4.3,–,260,0.19,1.2,2.3,0.0083,0.49,–,–
COc1ccc(/C=C/c2cc(I)c(OC)c(OC)c2)cc1O [DIIODOCOMBSTATIN],270,–,189,0.21,1.7,2.7,0.55,0.18,–,–
COc1ccc(/C=C\c2cc(I)c(OC)c(OC)c2)cc1OP(=O)([O-])[O-].[Na+].[Na+],11,2 mg/mL,2,0.017,> 1,0.469,0.018,0.018,–,IC50 [5]: 0.35 ng/mL; Activity [6]: 5%; IC50 [19]: > 40 µM; Activity [12]: 14%; Activity [15]: 104%; growth at 0.1 µg/mL [20]: 7%
COC(=O)CN.COC(=O)CN.COc1ccc(/C=C\c2cc(I)c(OC)c(OC)c2)cc1OP(=O)(O)O,2.1,–,2.6,0.0031,0.32,0.16,0.0033,0.0044,–,"solubility ([2]; water, read-out: solubility): ≥ 2 mg/mL"
